Measurements published in publication PMC7063993 (ACS chemical neuroscience, 2019).

What was measured:
[1] = test system: rat brain mitochondrial complex I; assay: Mitochondrial complex I; type: biochemical
MN9D cells [2] = assay: Intracellular ROS levels by DCFH-DA in MN9D cells; type: cell-based, mouse
HepG2 cells [3] = assay: Intracellular ROS levels by DCFH-DA in HepG2 cells; type: cell-based, Human; conditions: 1 h
Outline: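 Cells in 12-well plates loaded with 10 μM DCFH-DA in KRB-HEPES for 1 h, then washed with ice-cold buffer. Exposed to test compound in the same buffer for 1 h at 37 °C. Harvested and lysed in 0.1 M Tris (pH 7.5) with 1% Triton X-100, then cleared by centrifugation. DCF fluorescence read at Ex/Em 488/524 nm and normalized to protein content.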

[4] = test system: MN9D cell mitochondrial membrane potential; assay: Mitochondrial membrane potential; type: cell-based, mouse; conditions: 500 μM, 1 h of incubation, TMRM
Outline: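 MN9D cells on glass-bottomed plates loaded with 50 nM TMRM in KRB-HEPES for 45 min in the dark. Fluorescence (Ex/Em 543/573 nm) recorded from 15–20 ROIs every 5 s for 3 min as baseline. Test compound then added and recording continued every 15 s for 1 h. Background subtracted and ROI averages taken as membrane potential.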

[5] = Relative lipophilicity estimated by reverse phase HPLC retention times; type: physicochemical
MN9D cells [6] = assay: Cellular uptake into MN9D cells; type: cell-based, mouse; conditions: for Concentration dependence of MN9D cell uptake: up to 100 μM (0-100 μM for 45 min for [3], [4], [5])
Outline: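 MN9D cells seeded at 0.25 x 10⁶ cells/well and grown 2–3 days to 70–80% confluency. Test compound in warm KRB-HEPES (pH 7.4) at 37 °C: 50 μM for 0–60 min (time course) or varying concentrations for 45 min. Cells washed in ice-cold buffer and pellets extracted with 0.1 M HClO₄. C18 reversed-phase HPLC-UV quantified against standard curves. Normalized to Bradford protein, time-zero readings subtracted.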

[7] = Uptake into isolated intact MN9D cell mitochondria; set-up: species or system mouse; conditions: 50 μM, 45 min
[8] = test system: dopaminergic SH-SH5Y cells; assay: MTT cell viability assay, SH-SY5Y cell toxicity; type: cell-based; conditions: read-out: IC50 (SH-SH5Y cell toxicity)
Outline: (§1)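 Cells grown in 96-well plates to ~70–80% confluence. Medium replaced with DMEM containing test compound at varying concentrations, 18 h (12 h in one series) at 37 °C. MTT added for 2 h at 37 °C. Formazan dissolved in 50% DMF/20% SDS for 12 h at 37 °C and read as A570 minus A650. Viability expressed as % of untreated controls.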

HepG2 cells [9] = assay: MTT cell viability assay, HepG2 cell toxicity; type: cell-based, Human; conditions: same conditions/concentrations as MN9D experiments
Outline: as §1

MN9D cells [10] = assay: Chromatin condensation test for apoptosis; type: cell-based, mouse; conditions: 200 μM [1], 12 h, 300 nM DAPI
Outline: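 MN9D cells on glass-bottomed plates exposed to test compound for 12 h. Nuclear DAPI fluorescence (Ex/Em 358/461 nm) from chromatin condensation observed by fluorescence microscopy. Controls handled the same way without toxin.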

dopaminergic MN9D cells = assay: MTT cell viability assay, MN9D cell toxicity; type: cell-based, mouse; conditions: Asc pre-treatment 30 min, 8 μM [3] or 40 μM [1], 18 h
Outline: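 MN9D cells in 96-well plates pretreated with ascorbate (0–500 μM) for 30 min at 37 °C. Then exposed to a fixed concentration of test compound with the same ascorbate level for 18 h at 37 °C. Read by MTT (A570 − A650) as % of controls. Parallel toxin-free wells at each ascorbate level subtracted to correct for MTT reduction by ascorbate.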

Compound	Effect on intracellular ROS levels in HepG2 cells (HepG2 cells [3])	Depolarization of MN9D cell mitochondrial membrane potential [4]	RT (relative lipophilicity, reverse phase HPLC retention time) [5] [min]	Concentration dependence of MN9D cell uptake (MN9D cells [6])	Uptake into isolated intact MN9D mitochondria [7]	further results
C=C(C)[C@H]1Cc2c(ccc3c2O[C@@H]2COc4cc(OC)c(OC)cc4[C@@H]2C3=O)O1 [rotenone]						Inhibition of ubiquinone dependent NADH oxidation activity of complex I ([1]; 10 μM, positive control, compared to control): more than 85%
4-(4′-methoxyphenyl-1-[2-(4-fluorophenyl)-propyl]pyridinium bromide [[5]]	did not increase	very weakly	6.97	concentration dependent and non-saturable	accumulate efficiently in intact mitochondria with comparable efficiency	Effect on intracellular ROS levels in MN9D cells (MN9D cells [2]; MN9D cells, up to 100 μM, 1 h, DCFH-DA): did not significantly increase
C[n+]1ccc(-c2ccccc2)cc1 [MPP^+, 1-methyl-4-phenylpyridinium]						Relative percent inhibition of complex I ([1]; 100 μM, rat brain mitochondrial membranes): 12.5%
4-(4′-methoxyphenyl-1-[2-(4-chlorophenyl)-propyl] pyridinium bromide [[3]]	did not increase	drastically	8.39	concentration dependent and non-saturable	accumulate efficiently in intact mitochondria with comparable efficiency	Increase of intracellular ROS level from the baseline levels (MN9D cells [2]; MN9D cells, 100 μM, 1 h, DCFH-DA): 2.5–3.0 fold
CC(=C[n+]1ccc(-c2ccccc2)cc1)c1ccccc1 [[1], N-(2-phenyl-1-propene)-4-phenyl-pyridinium]			6.33	non-saturable		IC50 [8]: ~50 µM; Toxicity to HepG2 cells (HepG2 cells [9]): not significantly toxic; Time course of MN9D cell uptake (MN9D cells [6]; 50 μM, up to 1 h, 37°C): linear; Chromatin condensation (nuclear DAPI fluorescence) in MN9D cell death (MN9D cells [10]): associated with chromatin condensation
O=C1O[C@H]([C@@H](O)CO)C(O)=C1O [Asc, ascorbate, reference compound]						Effect on [1] and [3]-mediated MN9D cell death (dopaminergic MN9D cells): protects; Effect on [1]-mediated ROS production in MN9D cells (MN9D cells [2]; Asc 0-2 mM pre-incubation 1 h, then 200 μM [1] for 5 h): effectively reduces
